Laboratory results: ChEMBL document CHEMBL1145003, “Design and synthesis of highly potent benzodiazepine gamma-secretase inhibitors: preparation of (2S,3R)-3-(3,4-difluorophenyl)-2-(4-fluorophenyl)-4- hydroxy-N-((3S)-1-methyl-2-oxo-5- phenyl-2,3-dihydro-1H-benzo[e][1,4]-diazepin-3-yl)butyramide by use of an asymmetric Ireland-Claisen rearrangement” (J Med Chem, 2003)

Assay: Inhibitory activity against human gamma-secretase in SH-SY5Y neuroblastoma cells
Format: cell-based
Method in brief: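 Whole-cell assay in SH-SY5Y neuroblastoma cells overexpressing exogenous substrate A4CTF, cleaved by endogenous human γ-secretase. IC50 determined over 0.3 nM to 10 µM; values are the mean of at least three determinations, reported with SD.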

| SMILES | IC50 [nM] |
| --- | --- |
| CN1C(=O)[C@@H](NC(=O)[C@@H](c2ccc(F)cc2)C(O)c2ccc(Cl)c(Cl)c2)N=C(c2ccccc2)c2ccccc21 (stereo not given in full) | 1.2 |
| CN1C(=O)[C@@H](NC(=O)[C@@H](c2ccc(F)cc2)[C@H](CBr)c2ccc(F)c(F)c2)N=C(c2ccccc2)c2ccccc21 | 6.7 |
| CC(C(=O)N[C@H]1N=C(c2ccccc2)c2ccccc2N(C)C1=O)/C(=N/O)c1ccc(Cl)c(Cl)c1 (stereo not given in full) | 35 |
| O=C1Nc2ccccc2C(c2ccccc2)=N[C@@H]1NC(=O)[C@@H](c1ccc(F)cc1)[C@H](CCO)c1ccc(F)c(F)c1 | 35 |
| CN1C(=O)[C@@H](NC(=O)[C@@H](c2ccc(F)cc2)C(O)c2ccc(F)c(F)c2)N=C(c2ccccc2)c2ccccc21 (stereo not given in full) | 0.8 |
| C[C@@H](C(=O)N[C@H]1N=C(c2ccccc2)c2ccccc2N(C)C1=O)[C@@H](O)c1ccc(Cl)c(Cl)c1 | 880 |
| C[C@H](C(=O)N[C@H]1N=C(c2ccccc2)c2ccccc2N(C)C1=O)[C@H](OS(N)(=O)=O)c1ccc(Cl)c(Cl)c1 | 450 |
| C[C@H](C(=O)N[C@H]1N=C(c2ccccc2)c2ccccc2N(C)C1=O)[C@H](O)c1ccc(Cl)c(Cl)c1 | 19 |
| CC(C(=O)N[C@H]1N=C(c2ccccc2)c2ccccc2N(C)C1=O)C(=O)c1ccc(Cl)c(Cl)c1 (stereo not given in full) | 930 |
| C=C[C@H](c1ccc(F)c(F)c1)[C@@H](C(=O)N[C@H]1N=C(c2ccccc2)c2ccccc2N(C)C1=O)c1ccc(F)cc1 | 100 |
| CO[C@H](c1ccc(Cl)c(Cl)c1)[C@H](C)C(=O)N[C@H]1N=C(c2ccccc2)c2ccccc2N(C)C1=O | 59 |
| O=C1Nc2ccccc2N(c2ccccc2)C[C@@H]1NC(=O)[C@@H](c1ccc(F)cc1)[C@H](CO)c1ccc(F)c(F)c1 | 0.07 |
| C[C@H](C(=O)N[C@H]1N=C(c2ccccc2)c2ccccc2N(C)C1=O)[C@H](OC(N)=O)c1ccc(Cl)c(Cl)c1 | 2450 |
| CO/N=C(\c1ccc(Cl)c(Cl)c1)C(C)C(=O)N[C@H]1N=C(c2ccccc2)c2ccccc2N(C)C1=O (stereo not given in full) | > 10000 |
| CN1C(=O)[C@@H](NC(=O)[C@H](c2ccc(F)cc2)[C@@H](O)c2ccc(F)c(F)c2)N=C(c2ccccc2)c2ccccc21 | 9.6 |
| C[C@H](C(=O)N[C@H]1N=C(c2ccccc2)c2ccccc2N(C)C1=O)[C@H](OCC(N)=O)c1ccc(Cl)c(Cl)c1 | 4750 |
| CC(C(=O)N[C@H]1N=C(c2ccccc2)c2ccccc2N(C)C1=O)C(CO)c1ccc(F)c(F)c1 (stereo not given in full) | 6.9 |
| CN1C(=O)[C@@H](NC(=O)[C@H](c2ccc(F)cc2)[C@@H](O)c2ccc(Cl)c(Cl)c2)N=C(c2ccccc2)c2ccccc21 | 67 |
| CN1C(=O)[C@@H](NC(=O)[C@@H](c2ccc(F)cc2)[C@H](CO)c2ccc(F)c(F)c2)N=C(c2ccccc2)c2ccccc21 | 0.07 |
| CN1C(=O)[C@@H](NC(=O)[C@@H](Cc2ccc(Cl)c(Cl)c2)c2ccc(F)cc2)N=C(c2ccccc2)c2ccccc21 | 15 |
| C[C@@H](C(=O)N[C@H]1N=C(c2ccccc2)c2ccccc2N(C)C1=O)[C@H](O)c1ccc(Cl)c(Cl)c1 | 1340 |
| CC[C@H](c1ccc(F)c(F)c1)[C@@H](C(=O)N[C@H]1N=C(c2ccccc2)c2ccccc2N(C)C1=O)c1ccc(F)cc1 | 212 |
| C[C@H](Cc1ccc(Cl)c(Cl)c1)C(=O)N[C@H]1N=C(c2ccccc2)c2ccccc2N(C)C1=O | 320 |
| C[C@H](C(=O)N[C@H]1N=C(c2ccccc2)c2ccccc2N(C)C1=O)[C@@H](O)c1ccc(Cl)c(Cl)c1 | 380 |
| O=C1Nc2ccccc2C(c2ccccc2)=N[C@@H]1NC(=O)[C@@H](c1ccc(F)cc1)[C@H](CO)c1ccc(F)c(F)c1 | 0.06 |
